# The source made the active and inactive calls. No cut-off for these calls is given here.
# How the values were obtained:
# [1] = Thermodynamic solubility of the compound in pH 7.4 phosphate buffered saline assessed per […] at 7 to 9 mg incubated for 24 hrs under shaking condition by HPLC analysis; type: physicochemical; settings: in vitro, pH 7.4, 24 h
# [2] = Chemical stability of the compound in D2O measured incubated for >1 year at room temperature under dark condition by NMR analysis; type: physicochemical
# [3] = Photoisomerization of the compound in D2O incubated for 7 days under sunlight by NMR analysis
# SH-SY5Y [4] = assay: Cytotoxicity against human SH-SY5Y cells assessed as reduction in cell viability at 5 to 10 uM measured after 24 hrs by MTS assay; type: cell-based
# In short: (§1)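 SH-SY5Y human neuroblastoma cells grown in Advanced DMEM with 10% FBS at 37 °C, 5% CO2, and switched to serum-depleted medium before treatment. Compounds (20 mM DMSO stocks) were applied at 5, 10 or 50 μM for 24 h. Viability read by MTS assay.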
# [5] = Cytotoxicity against human SH-SY5Y cells assessed as cell viability at 50 uM measured after 24 hrs by MTS assay relative to control; type: cell-based; settings: read-out: Activity; in short: as §1
# [6] = molecular target: T1, Amine oxidase [flavin-containing] A (Mus musculus, UniProt Q64133); assay: Inhibition of MAOA in Swiss mouse brain homogenates assessed as residual activity at 50 uM using 5-HT as substrate preincubated for 10 mins followed by substrate addition by amplex red reagent-based horseradish peroxidase-coupled fluorescence assay relative to control; type: tissue-based; settings: read-out: Activity
# T1 sequence (Q64133 whole entry): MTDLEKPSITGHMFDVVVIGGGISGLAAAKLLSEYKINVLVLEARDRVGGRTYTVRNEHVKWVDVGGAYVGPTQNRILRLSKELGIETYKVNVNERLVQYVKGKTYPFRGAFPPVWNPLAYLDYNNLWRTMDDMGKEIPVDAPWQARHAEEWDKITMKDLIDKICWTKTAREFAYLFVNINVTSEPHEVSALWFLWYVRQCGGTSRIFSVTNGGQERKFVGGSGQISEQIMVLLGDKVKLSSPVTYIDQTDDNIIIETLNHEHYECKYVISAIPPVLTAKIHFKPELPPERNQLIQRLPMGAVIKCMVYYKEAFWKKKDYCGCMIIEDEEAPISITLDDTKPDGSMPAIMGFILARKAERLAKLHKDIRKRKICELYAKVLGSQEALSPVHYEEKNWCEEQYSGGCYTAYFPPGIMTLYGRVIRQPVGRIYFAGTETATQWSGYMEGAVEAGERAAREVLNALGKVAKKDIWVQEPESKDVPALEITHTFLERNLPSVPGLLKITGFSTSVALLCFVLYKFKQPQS
# Mus musculus [7] = assay: Ex vivo inhibition of MAOA in Swiss mouse brain homogenates assessed as residual activity at 60 mg/kg, ip measured after 30 mins using 5-HT as substrate by amplex red reagent-based horseradish peroxidase-coupled fluorescence assay relative to control; type: functional
# In short: (§2)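 Male Swiss mice (n = 3 per group) received 60 mg/kg ip in 0.9% saline, or saline alone, 30 min before brain homogenate preparation. […] Residual activity reported as mean ± SD, n = 1 in triplicate.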
# Mus musculus [8] = assay: Ex vivo inhibition of MAOA/MAOB in Swiss mouse brain homogenates assessed as residual activity at 60 mg/kg, ip measured after 30 mins using p-tyramine as substrate by amplex red reagent-based horseradish peroxidase-coupled fluorescence assay relative to control; type: functional; in short: as §2
# Mus musculus [9] = assay: Ex vivo inhibition of MAOA in ip dosed Swiss mouse brain homogenates measured after 30 mins using 5-HT as substrate by amplex red reagent-based horseradish peroxidase-coupled fluorescence assay; type: functional
# Mus musculus [10] = assay: Ex vivo inhibition of MAOA in Swiss mouse brain homogenates assessed as residual activity at 0.3 mg/kg, ip measured after 30 mins using 5-HT as substrate by amplex red reagent-based horseradish peroxidase-coupled fluorescence assay relative to control; type: functional
# Mus musculus [11] = assay: (§3) Ex vivo inhibition of MAOA in Swiss mouse brain homogenates assessed as residual activity at 0.3 mg/kg, ip administered once daily for 10 days measured 30 mins post-last dose using 5-HT as substrate by amplex red reagent-based horseradish peroxidase-coupled fluorescence assay relative to control; type: functional
# Mus musculus [12] = assay: Ex vivo inhibition of MAOA in Swiss mouse brain homogenates assessed as residual activity at 30 mg/kg, po administered via gavage measured after 90 mins using 5-HT as substrate by amplex red reagent-based horseradish peroxidase-coupled fluorescence assay relative to control; type: functional
# [13] = Apparent permeability across absorptive direction in Sprague-Dawley rat ileum at 50 uM measured after 20 mins LC-MS/MS analysis; type: ADME, tissue-based
# [14] = Apparent permeability across eliminatory direction in Sprague-Dawley rat ileum at 50 uM measured after 20 mins LC-MS/MS analysis; type: ADME, tissue-based
# Mus musculus [15] = assay: Antidepressant-like activity in Swiss mouse assessed as reduction in immobility time at 1 to 30 mg/kg, ip administered as single dose for 30 mins prior to testing measured for last 4 mins of 6 mins test by tail suspension test; type: functional, organism-based
# Mus musculus [16] = assay: Antianxiety activity in Swiss mouse assessed as increase in open arm entries at 3 mg/kg, ip measured after 30 mins and monitored for 5 mins by elevated plus maze test relative to control; type: functional
# Mus musculus [17] = assay: Antianxiety activity in Swiss mouse assessed as increase in time spent in open arm entries at 3 mg/kg, ip measured after 30 mins and monitored for 5 mins by elevated plus maze test relative to control; type: functional
# Mus musculus [18] = assay: Effect on spontaneous locomotor activity in Swiss mouse assessed as change in number of light beam crossings at 3 mg/kg, ip measured after 30 mins and monitored for 5 mins; type: ADME, organism-based; settings: in vivo
# Mus musculus [19] = assay: Antidepressant-like activity in Swiss mouse assessed as reduction in immobility time at 0.3 mg/kg, ip administered once daily for 10 days measured for last 4 mins of 6 mins test at 30 mins post-last dose test by tail suspension test; type: functional, organism-based
# In short: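 Male Swiss mice injected ip daily with 0.3 mg/kg in 0.9% saline for 10 days (n = 10; saline controls n = 8). Tail suspension test on day 10, 30 min after the injection. Immobility time reported as mean ± SEM and compared by unpaired t-test.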
# Mus musculus [20] = assay: Antianxiety activity in Swiss mouse at 0.3 mg/kg, ip […] and monitored for 5 mins by elevated plus maze test; type: functional, organism-based
# Mus musculus [21] = assay: Effect on spontaneous locomotor activity in Swiss mouse assessed as change in number of light beam crossings at 0.3 mg/kg, ip administered […] and monitored for 5 mins; type: ADME, organism-based; settings: in vivo
# [22] = Toxicity in Swiss mouse assessed as change in body weight at 0.3 mg/kg, ip administered once daily for 10 days measured during compound dosing; type: organism-based; settings: in vivo, 240 h
# [23] = Toxicity in Swiss mouse assessed as change in behavior at 0.3 mg/kg, ip administered once daily for 10 days measured during compound dosing; type: organism-based; settings: in vivo, 240 h
# SH-SY5Y [24] = assay: Neuroprotective activity against 6-OHDA-induced toxicity in human SH-SY5Y cells assessed as LDH release at 5 uM pretreated for 30 mins followed by 6-OHDA challenge and measured after 24 hrs by cytotox-onetm homogeneous membrane integrity assay (reference value: 135%); type: functional
# SH-SY5Y [25] = assay: Neuroprotective activity against 6-OHDA-induced toxicity in human SH-SY5Y cells assessed as reduction in propidium iodide positive cells at 5 uM pretreated for 30 mins followed by 6-OHDA challenge and measured after 24 hrs by propidium iodide staining-based flow cytometric analysis relative to 6-OHDA; type: functional
# In short: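 SH-SY5Y cells were grown in Advanced DMEM with 10% FBS at 37 °C, 5% CO2 to 80% confluence, then switched to serum-depleted medium. Compound (5 μM, from a 20 mM DMSO stock) was added 30 min before 6-OHDA (100 μM). After 24 h, PI staining was read by flow cytometry. Runs were n ≥ 2, each in duplicate, with one-way ANOVA and Bonferroni.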
# [26] = Apparent permeability in Sprague-Dawley rat ileum at 50 uM measured after 20 mins LC-MS/MS analysis; type: ADME, tissue-based
# [27] = molecular target: T2, Amine oxidase [flavin-containing] B (Mus musculus, UniProt Q8BW75); assay: Inhibition of MAOB in Swiss mouse brain homogenates assessed as residual activity at 50 uM using benzylamine as substrate preincubated for 10 mins followed by substrate addition by amplex red reagent-based horseradish peroxidase-coupled fluorescence assay relative to control; type: tissue-based; settings: read-out: Activity
# T2 sequence (Q8BW75 whole entry): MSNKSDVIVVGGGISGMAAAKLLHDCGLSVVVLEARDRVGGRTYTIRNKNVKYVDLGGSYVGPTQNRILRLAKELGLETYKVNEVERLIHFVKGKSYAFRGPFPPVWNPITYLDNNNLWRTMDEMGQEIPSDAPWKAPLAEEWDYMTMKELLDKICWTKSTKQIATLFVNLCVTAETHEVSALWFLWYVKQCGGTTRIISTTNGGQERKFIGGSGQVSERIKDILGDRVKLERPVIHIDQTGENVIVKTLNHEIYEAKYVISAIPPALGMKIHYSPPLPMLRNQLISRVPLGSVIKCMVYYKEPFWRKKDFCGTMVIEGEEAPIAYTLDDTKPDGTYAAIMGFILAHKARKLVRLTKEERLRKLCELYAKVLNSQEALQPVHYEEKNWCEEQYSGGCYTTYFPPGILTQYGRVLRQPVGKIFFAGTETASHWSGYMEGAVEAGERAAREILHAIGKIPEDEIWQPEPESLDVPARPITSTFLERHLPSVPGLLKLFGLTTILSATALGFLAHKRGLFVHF
# Mus musculus [28] = assay: Ex vivo inhibition of MAOB in Swiss mouse brain homogenates assessed as residual activity at 60 mg/kg, ip measured after 30 mins using benzylamine as substrate by amplex red reagent-based horseradish peroxidase-coupled fluorescence assay relative to control; type: functional; in short: as §2
# Mus musculus [29] = assay: Ex vivo inhibition of MAOB in ip dosed Swiss mouse brain homogenates measured after 30 mins using benzylamine as substrate by amplex red reagent-based horseradish peroxidase-coupled fluorescence assay; type: functional; settings: 0.5 h
# Mus musculus [30] = assay: Ex vivo inhibition of MAOB in Swiss mouse brain homogenates assessed as residual activity at 0.3 mg/kg, ip measured after 30 mins using benzylamine as substrate by amplex red reagent-based horseradish peroxidase-coupled fluorescence assay relative to control; type: functional
# Mus musculus [31] = assay: as §3, with “MAOB” for “MAOA”, “benzylamine” for “5-HT”; type: functional
# Mus musculus [32] = assay: Ex vivo inhibition of MAOB in Swiss mouse brain homogenates assessed as residual activity at 30 mg/kg, po administered via gavage measured after 90 mins using benzylamine as substrate by amplex red reagent-based horseradish peroxidase-coupled fluorescence assay relative to control; type: functional
# Mus musculus [33] = assay: Effect on spontaneous locomotor activity in Swiss mouse assessed as change in number of light beam crossings at >10 mg/kg, ip measured after 30 mins and monitored for 5 mins; type: ADME, organism-based; settings: in vivo
# In short: (§4)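 Male Swiss mice given single ip doses of ≥10 mg/kg in 0.9% saline, tested 30 min later in the hole-board test combined with spontaneous locomotor activity recording.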
# Mus musculus [34] = assay: Effect on behavioral changes in Swiss mouse at >10 mg/kg, ip measured after 30 mins and monitored for 5 mins by hole-board test; type: ADME, organism-based; settings: in vivo; in short: as §4
# Mus musculus [35] = assay: Effect on behavioral changes in Swiss mouse at 0.3 mg/kg, ip administered […] and monitored for 5 mins by hole-board test; type: ADME, organism-based; settings: in vivo
structure (smiles),measurement,setting,value
C#CCN1CCC(/C=C\c2cccc(F)c2)CC1.Cl,Therm solubility,[1],≥ 34.4 mg/mL
same,Stability,[2],Stable
same,Drug metabolism,[3],Metabolite not detected
same,Activity,SH-SY5Y [4],Non-Toxic
same,"viability at 24 h, 50 µM",[5],> 80%
same,activity at 50 µM,[6],-1.3%
same,Activity,Mus musculus [7],1.6%
same,Activity,Mus musculus [8],14.2%
same,inhibition,Mus musculus [9],Dose-dependent effect
same,ED50,Mus musculus [9]; 0.5 h,0.43 mg/kg
same,Activity,Mus musculus [10],67.8%
same,Activity,Mus musculus [11],9.5%
same,Activity,Mus musculus [12],45.3%
same,"Papp A→B at 20 min, 50 µM",[13],10.8 ×10⁻⁶ cm/s
same,"Papp at 20 min, 50 µM",[14],35.4 ×10⁻⁶ cm/s
same,Activity,Mus musculus [15],inactive
same,fold change (FC),Mus musculus [16],2
same,fold change (FC),Mus musculus [17],2.1
same,Activity,Mus musculus [18],Non-Toxic
same,Activity,Mus musculus [19],Active
same,Activity,Mus musculus [20],inactive
same,Activity,Mus musculus [21],Non-Toxic
same,Activity,[22],Non-Toxic
same,Activity,[23],Non-Toxic
C#CCN1CCC(/C=C/c2ccc(C(F)(F)F)cc2)CC1.Cl,Activity,SH-SY5Y [4],Non-Toxic
same,"viability at 24 h, 50 µM",[5],> 80%
same,Activity,SH-SY5Y [24],87%
same,fold change (FC),SH-SY5Y [25],0.65
same,Papp,[26],Impermeable
C#CCN1CCC(CCc2ccc(C(F)(F)F)cc2)CC1.Cl,Stability,[2],Stable
same,Activity,SH-SY5Y [4],Non-Toxic
same,"viability at 24 h, 50 µM",[5],> 80%
same,Activity,Mus musculus [8],77.2%
same,activity at 50 µM,[27],-7.7%
same,Activity,Mus musculus [28],24.3%
same,ED50,Mus musculus [29],1.38 mg/kg
same,Activity,Mus musculus [30],83.4%
same,Activity,Mus musculus [31],28.3%
same,Activity,Mus musculus [32],30.5%
same,Activity,Mus musculus [21],Toxic
same,Activity,Mus musculus [33],Toxic
same,Activity,Mus musculus [34],Toxic
same,Activity,Mus musculus [35],Toxic
same,Activity,[22],Non-Toxic
same,Activity,[23],Non-Toxic

# — ChEMBL document CHEMBL4321878, “Stereoselective Activity of 1-Propargyl-4-styrylpiperidine-like Analogues That Can Discriminate between Monoamine Oxidase Isoforms A and B” (J Med Chem, 2020)
